Screening data from PubChem.
KCNK3 inh = human KCNK3 channel inhibitors, primary screen, CHO cells, FluxOR thallium flux, B-score; Potassium channel subfamily K member 3 (Homo sapiens), O14649; FluxOR fluorescence; stronger effect = lower value; B-score at 10 µM; 340,000 compounds, 0.84% hits; AID 602410, 2012;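 active = B-score under library mean minus 4 SD, starting fluorescence ratio at most library mean plus 5 SD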;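 note: more negative B-score means stronger inhibition of thallium flux through KCNK3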
hERG protect = hERG rescue from dofetilide block, primary screen, cell-based, CHO-hERG, FluxOR thallium flux, dofetilide IC70 | Voltage-gated inwardly rectifying potassium channel KCNH2 (Homo sapiens), Q12809 | dofetilide IC70 present | activation (rescue from dofetilide block), less the hit threshold, % at 10 µM | 310,000 compounds, 0.51% hits | AID 1511, 2009;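 active = activation above the mean of controls blocked by dofetilide plus 5 SD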;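 note: thallium influx through hERG after potassium depolarization seen as dye fluorescence rise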
Target sequence (Q12809 whole entry, looked up): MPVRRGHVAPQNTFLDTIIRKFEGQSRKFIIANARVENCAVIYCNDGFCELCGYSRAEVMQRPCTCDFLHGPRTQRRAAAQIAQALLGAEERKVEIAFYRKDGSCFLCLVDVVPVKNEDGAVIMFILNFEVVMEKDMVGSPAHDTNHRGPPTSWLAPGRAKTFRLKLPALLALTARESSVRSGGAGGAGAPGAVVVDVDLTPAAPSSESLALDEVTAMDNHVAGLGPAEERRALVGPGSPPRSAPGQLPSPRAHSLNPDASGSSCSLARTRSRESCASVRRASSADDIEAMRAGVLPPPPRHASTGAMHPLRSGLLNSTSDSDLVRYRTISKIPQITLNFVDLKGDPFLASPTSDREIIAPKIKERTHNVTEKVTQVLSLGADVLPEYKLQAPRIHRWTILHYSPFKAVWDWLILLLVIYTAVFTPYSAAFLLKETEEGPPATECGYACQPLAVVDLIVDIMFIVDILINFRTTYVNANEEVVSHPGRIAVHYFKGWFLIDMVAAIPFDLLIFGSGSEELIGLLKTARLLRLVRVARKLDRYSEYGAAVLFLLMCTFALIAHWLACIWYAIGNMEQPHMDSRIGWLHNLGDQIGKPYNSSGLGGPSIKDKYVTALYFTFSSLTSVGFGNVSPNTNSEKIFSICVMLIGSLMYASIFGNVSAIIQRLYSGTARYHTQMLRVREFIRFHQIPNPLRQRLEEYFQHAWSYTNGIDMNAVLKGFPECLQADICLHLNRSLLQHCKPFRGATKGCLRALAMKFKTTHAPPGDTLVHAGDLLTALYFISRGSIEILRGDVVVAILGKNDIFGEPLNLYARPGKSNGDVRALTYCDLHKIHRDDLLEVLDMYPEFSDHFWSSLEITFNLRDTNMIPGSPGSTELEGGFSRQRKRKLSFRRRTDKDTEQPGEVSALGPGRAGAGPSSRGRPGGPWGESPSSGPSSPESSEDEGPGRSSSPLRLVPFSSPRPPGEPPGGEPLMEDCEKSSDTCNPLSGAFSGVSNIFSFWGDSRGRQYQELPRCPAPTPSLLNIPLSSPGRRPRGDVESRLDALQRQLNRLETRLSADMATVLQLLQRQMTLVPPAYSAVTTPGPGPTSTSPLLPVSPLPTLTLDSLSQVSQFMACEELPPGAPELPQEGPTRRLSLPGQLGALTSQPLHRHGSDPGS
KCNQ1 block = inhibitors of human KCNQ1 channel, primary screen, cell-based, thallium flux, high-throughput; Potassium voltage-gated channel subfamily KQT member 1 (Homo sapiens), P51787; B-score at 10 µM; CHO-K1 KCNQ1, FluxOR thallium flux fluorescence; stronger effect = higher value; AID 2642, 2010; 310,000 compounds, 1.3% hits;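 active = compounds whose thallium flux B-score, printed positive for inhibition, exceeds three library SD while starting fluorescence stays within three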;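 note: channel opened by potassium depolarization with thallium stimulus after 20 min compound exposure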
KCNK9 block = KCNK9 potassium channel inhibitors, primary screen, HEK293 cells, thallium flux; Potassium channel subfamily K member 9 (Homo sapiens), Q9NPC2; FluxOR thallium flux fluorescence; stronger effect = lower value; B-score at 10 µM; 310,000 compounds, 1.2% hits;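 active = ratio B-score over 3 SD below the library mean, with starting fluorescence within 5 SD of its mean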;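 note: negative B-score means less thallium flux so channel inhibition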
Kir21 inh = inhibitors of mouse Kir2.1 inward-rectifier potassium channel | B-score at 10 µM | Inward rectifier potassium channel 2 (Mus musculus), P35561 | 310,000 compounds, 0.85% hits | AID 1672, 2009 | HEK293-Kir2.1, FluxOR thallium flux fluorescence; stronger effect = lower value;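 active = fluorescence ratio B-score at or below minus 3 SD of library scores, with starting-brightness B-score within 2 SD, cut at about -4.2 in these data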;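 note: channel flux triggered by added potassium and thallium sulfate stimulus; B-score of peak minus minimum fluorescence over baseline after thallium stimulus; more negative B-score means stronger Kir2.1 block with less thallium influx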
KCNQ1 pot = potentiators or activators of KCNQ1 channel, primary screen, cell-based, thallium flux, high-throughput; Potassium voltage-gated channel subfamily KQT member 1 (Homo sapiens), P51787; CHO-K1 KCNQ1, thallium flux FluxOR fluorescence; stronger effect = higher value; B-score at 10 µM; 310,000 compounds, 0.35% hits;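 active = fluorescence ratio B-score, a plate-corrected score, at least three library SD, with initial intensity B-score within 5 SD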
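System: CHO-K1 cells stably expressing KCNQ1 / Medium: assay buffer for compound exposure, DMSO matched across wells / Reagent: thallium- and potassium-containing depolarizing buffer / Compound: one concentration, matched DMSO / Incubation: 20 min compound pretreatment at room temperature / Measured by: kinetic FluxOR fluorescence, 10 s baseline plus 110 s post-stimulus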
* = called active by the depositor. Only some compounds are listed: those with a hit (about 3.7% of all), similar ones and a draw of the others.

Results for CCCCn1c(C2CCCCC2)nc2cc3[nH]c(=O)c(C(C)C)nc3cc21 ?
KCNK3 inh: inactive; hERG protect: -21; KCNQ1 block: inactive; KCNK9 block: inactive; Kir21 inh: -0.72; KCNQ1 pot: inactive

Results for Cc1ccccc1C(=O)Nc1ccnn1C1CCN(Cc2ccc(CO)o2)CC1 ?
KCNK3 inh: inactive; hERG protect: -7; KCNQ1 block: inactive; KCNK9 block: inactive; Kir21 inh: 0.11; KCNQ1 pot: inactive

Results for Cc1cc(N)ccc1N1CCCC1 ?
KCNK3 inh: inactive; hERG protect: -8; KCNQ1 block: 7*; KCNK9 block: inactive; Kir21 inh: 1.1; KCNQ1 pot: inactive

Results for Cc1cc2c(cc1S(=O)(=O)NCCc1ccccc1)NC(=O)CO2 ?
KCNK3 inh: inactive; hERG protect: -7; KCNQ1 block: inactive; KCNK9 block: inactive; Kir21 inh: -3; KCNQ1 pot: inactive

Results for COc1ccc(-c2c[n+]3c4n2CCCCC4=C(c2ccccc2)C3)cc1 ?
KCNK3 inh: inactive; hERG protect: -33; KCNQ1 block: 7*; KCNK9 block: inactive; Kir21 inh: -1.7; KCNQ1 pot: inactive

Results for COC(=O)c1cn(NC(=O)CCC2CCCC2)c(=O)c2ccccc12 ?
KCNK3 inh: inactive; hERG protect: 5.8*; KCNQ1 block: inactive; KCNK9 block: inactive; Kir21 inh: 0.76; KCNQ1 pot: inactive

How did CCOC(=O)C(C)S(=O)(=O)c1ccc(C(F)(F)F)cn1 (centres undefined) do in these assays?
KCNK3 inh: inactive; hERG protect: -8; KCNQ1 block: inactive; KCNK9 block: inactive; Kir21 inh: 0.44; KCNQ1 pot: inactive

What do the screens show for `CC(C)c1ccc(S(=O)(=O)Nc2ccc(SC(F)F)cc2)cc1`?
KCNK3 inh: inactive; hERG protect: -8; KCNQ1 block: inactive; KCNK9 block: inactive; Kir21 inh: 0.07; KCNQ1 pot: inactive

Results for O=C(Nc1nnc(CCc2ccccc2)s1)c1ccccc1F ?
KCNK3 inh: inactive; hERG protect: 0; KCNQ1 block: inactive; KCNK9 block: inactive; Kir21 inh: 0.4; KCNQ1 pot: inactive

What do the screens show for `Cc1ccccc1CSc1nccn1-c1ccccc1`?
KCNK3 inh: inactive; hERG protect: -8; KCNQ1 block: inactive; KCNK9 block: inactive; Kir21 inh: -4.4*; KCNQ1 pot: inactive

What do the screens show for `COc1ccc(N2CC(NC(=O)NCCC(C)C)CC2=O)cc1` (centres undefined)?
KCNK3 inh: inactive; hERG protect: -2; KCNQ1 block: inactive; KCNK9 block: inactive; Kir21 inh: -0.2; KCNQ1 pot: inactive

Results for CCOC(=O)C1CCN(C2=NC(=O)/C(=C/c3ccc(Cl)cc3)S2)CC1 ?
KCNK3 inh: inactive; hERG protect: -8; KCNQ1 block: inactive; KCNK9 block: inactive; Kir21 inh: 0.02; KCNQ1 pot: inactive

What do the screens show for `Cc1ccc(Nc2nnc(-c3ccc(N4CCOCC4)c([N+](=O)[O-])c3)c3ccccc23)cc1`?
KCNK3 inh: inactive; hERG protect: -10; KCNQ1 block: 7*; KCNK9 block: inactive; Kir21 inh: -0.05; KCNQ1 pot: inactive

What do the screens show for `CCOC(=O)C(C#N)C(Cc1ccccc1)c1ccco1` (centres undefined)?
KCNK3 inh: inactive; hERG protect: -4; KCNQ1 block: inactive; KCNK9 block: inactive; Kir21 inh: -4.7*; KCNQ1 pot: inactive

How did CCCC(=O)Nc1cccc(C(=O)Nc2ccccc2OCC)c1 do in these assays?
hERG protect: -9; KCNQ1 block: inactive; KCNK9 block: -7.8*; Kir21 inh: 0.15; KCNQ1 pot: inactive

What do the screens show for `Cc1cc(/C=N/n2cnnc2)c(C)n1-c1cc(Cl)ccc1Cl`?
KCNK3 inh: inactive; hERG protect: -7; KCNQ1 block: inactive; KCNK9 block: inactive; Kir21 inh: -0.4; KCNQ1 pot: 12*

How did COc1ccc(CSCC(=O)NCCC(C)C)cc1 do in these assays?
KCNK3 inh: inactive; hERG protect: 1; KCNQ1 block: inactive; KCNK9 block: inactive; Kir21 inh: -1.8; KCNQ1 pot: inactive

How did O=C(/C=C/c1ccc([N+](=O)[O-])cc1)c1ccccc(=O)c1O do in these assays?
KCNK3 inh: inactive

How did CC(C)CN(C(=O)COC(=O)c1ccccn1)c1c(N)n(Cc2ccccc2)c(=O)[nH]c1=O do in these assays?
KCNK3 inh: inactive; hERG protect: -6; KCNQ1 block: inactive; KCNK9 block: inactive; Kir21 inh: -1; KCNQ1 pot: inactive

How did CCN1/C(=C/C(C)=C/c2sc3ccccc3[n+]2CC)Sc2ccccc21 do in these assays?
KCNK3 inh: -15*; hERG protect: -26; KCNQ1 block: inactive; KCNK9 block: inactive; Kir21 inh: 1.8; KCNQ1 pot: inactive

Results for Cc1cc(C)c(NC(=O)CN(C)C(=O)CNC(=O)c2cccs2)c(C)c1 ?
KCNK3 inh: inactive

Results for N#CC1=C(N)Oc2ccc3ccc(O)cc3c2C1c1ccsc1 (centres undefined) ?
KCNK3 inh: inactive; hERG protect: -22; KCNQ1 block: inactive; KCNK9 block: inactive; Kir21 inh: -5*; KCNQ1 pot: inactive

What do the screens show for `c1ccc2c(c1)oc1c(N3CCN(Cc4ccc5c(c4)OCO5)CC3)ncnc12`?
KCNK3 inh: -9.5*; hERG protect: -17; KCNQ1 block: inactive; KCNK9 block: inactive; Kir21 inh: 0.09; KCNQ1 pot: inactive

How did Cc1cccc(NC(=S)N(CCCN2CCCC2)Cc2cccn2Cc2ccc(Cl)cc2)c1 do in these assays?
KCNK3 inh: inactive; hERG protect: -23; KCNQ1 block: inactive; KCNK9 block: inactive; Kir21 inh: -5.3*; KCNQ1 pot: inactive

What do the screens show for `COc1ccc(/C=N/NC(=O)c2cc(C(C)(C)C)[nH]n2)cc1COc1ccc(F)cc1F`?
KCNK3 inh: inactive; hERG protect: -12; KCNQ1 block: 6*; KCNK9 block: inactive; Kir21 inh: 0.83; KCNQ1 pot: inactive

Results for CCOc1ccc2nc(SCC(=O)NNC(=O)c3ccco3)c(C)cc2c1 ?
KCNK3 inh: inactive; hERG protect: 1; KCNQ1 block: inactive; KCNK9 block: inactive; Kir21 inh: -0.28; KCNQ1 pot: inactive

How did COc1ccc(C(CNC(=O)c2ccco2)N2CCOCC2)cc1 (centres undefined) do in these assays?
KCNK3 inh: inactive

What do the screens show for `COc1ccccc1N1CCN(C2CCCN(C(=O)CCc3ccccn3)C2)CC1` (centres undefined)?
KCNK3 inh: inactive; hERG protect: -4; KCNQ1 block: inactive; KCNK9 block: inactive; Kir21 inh: -0.96; KCNQ1 pot: inactive
